Experimental data from ChEMBL document CHEMBL4052694, “Discovery of novel 5-oxa-2,6-diazaspiro[3.4]oct-6-ene derivatives as potent, selective, and orally available somatostatin receptor subtype 5 (SSTR5) antagonists for treatment of type 2 diabetes mellitus” (Bioorg Med Chem, 2017).
pIC50: −log10 of the molar value. ≈ marks a conversion by molar mass, not a printed value. Calls of active or inactive are those of the source. No cut-off for these calls is given here.

Columns and labels:
[1] = system: Mus musculus; assay: Antidiabetic activity in HFD-fed C57BL/6J mouse assessed as decrease in blood glucose level at 30 mg/kg, po pretreated for 1 hr followed by glucose challenge by OGTT; assay type: functional, organism-based
Method in brief: (§1)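 Male C57BL/6J mice on high-fat diet for ten days. Fasted overnight and grouped by weight and blood glucose at 12.5 h. Compound given orally at 1, 3, 10 or 30 mg/kg in 0.5% methylcellulose at 15 h; oral glucose 5 g/kg at 16 h.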

[2] = system: Mus musculus; assay: Antidiabetic activity in HFD-fed C57BL/6J mouse assessed as increase in insulin secretion at 30 mg/kg, po pretreated for 1 hr followed by glucose challenge by OGTT; assay type: functional, organism-based
[3] = system: Mus musculus; assay: Antidiabetic activity in HFD-fed C57BL/6J mouse assessed as decrease in blood glucose AUC at 30 mg/kg, po pretreated for 1 hr followed by glucose challenge after 1 hr of compound dosing measured up to 120 mins post glucose challenge by OGTT; assay type: functional, organism-based; method in brief: as §1
[4] = molecular target: Somatostatin receptor type 5 (Homo sapiens, UniProt P35346); assay: Antagonist activity at human SSTR5 expressed in CHO cells assessed as inhibition of SST14-induced forskolin-stimulated intracellular cAMP level incubated for 15 mins followed by forskolin stimulation for 30 mins by HTRF assay; assay type: functional, cell-based
[5] = molecular target: T1, Somatostatin receptor type 5 (Mus musculus, UniProt O08858); assay: Antagonist activity at mouse SSTR5 expressed in CHO cells assessed as inhibition of SST14-induced forskolin-stimulated intracellular cAMP level incubated for 15 mins followed by forskolin stimulation for 30 mins by HTRF assay; assay type: functional, cell-based
T1 sequence (O08858 whole entry): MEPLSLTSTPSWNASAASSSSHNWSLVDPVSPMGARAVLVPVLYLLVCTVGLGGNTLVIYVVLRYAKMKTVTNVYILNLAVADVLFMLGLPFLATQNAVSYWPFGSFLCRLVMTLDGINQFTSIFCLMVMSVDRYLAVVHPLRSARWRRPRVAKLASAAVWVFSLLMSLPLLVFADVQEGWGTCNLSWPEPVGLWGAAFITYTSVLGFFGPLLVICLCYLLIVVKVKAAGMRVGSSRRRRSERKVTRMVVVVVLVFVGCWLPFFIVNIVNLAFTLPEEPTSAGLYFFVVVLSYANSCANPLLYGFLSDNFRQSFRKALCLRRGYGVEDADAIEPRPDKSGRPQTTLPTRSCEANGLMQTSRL

[6] = molecular target: hERG (KCNH2) (Homo sapiens, UniProt Q12809); assay: Inhibition of human ERG expressed in CHO cells assessed as decrease in peak tail current at 30 uM after 5 mins at -80 mV holding potential by patch clamp assay relative to control; assay type: cell-based; details: CHO cells expressing human ERG
Method in brief: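 hERG-expressing CHO cells grown at 32 °C in Ham's F-12 with 10% FBS and Geneticin. Population patch clamp, perforated with 100 µg/mL amphotericin B. PBS with Ca/Mg outside; 140 mM KCl, 2 mM MgCl2, 1 mM EGTA, 20 mM HEPES pH 7.3 inside. Holding -80 mV, step to 40 mV for 2 s, then -50 mV for 2 s. Peak tail current compared before and after 5 min with compound at 30 µM, n = 4.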

[7] = 1-octanol/aqueous buffer solution partition coefficient, log D of the compound at pH 7.4 by UV-vis/HPLC method; assay type: physicochemical
Method in brief: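 Octanol/buffer partition coefficient at pH 7.4, estimated chromatographically by HPLC with UV–vis detection, using conditions adapted from a published method.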

[8] = Solubility of the compound in aqueous buffer solution at pH 6.8 after 18 hrs by HPLC analysis; assay type: physicochemical
Method in brief: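 0.4 mg compound in 0.4 mL aqueous buffer, pH 6.8 (Japanese Pharmacopoeia second disintegration fluid). Shaken at 500 rpm at 37 °C for 18 h, then filtered; dissolved concentration measured by HPLC.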

[9] = molecular target: Somatostatin receptor type 1 (Homo sapiens) (UniProt P30872); assay: Inhibition of human SSTR1 at 10 uM by radioligand binding assay relative to control
[10] = molecular target: Somatostatin receptor type 2 (Homo sapiens) (UniProt P30874); assay: Inhibition of human SSTR2 at 10 uM by radioligand binding assay relative to control
[11] = molecular target: Somatostatin receptor type 3 (Homo sapiens) (UniProt P32745); assay: Inhibition of human SSTR3 at 10 uM by radioligand binding assay relative to control
[12] = molecular target: Somatostatin receptor type 4 (Homo sapiens) (UniProt P31391); assay: Inhibition of human SSTR4 at 10 uM by radioligand binding assay relative to control
[13] = Intrinsic clearance in human liver microsomes at 1 uM after 15 to 30 mins in presence of NADPH by LC/MS/MS analysis; assay type: ADME, microsome; details: read-out: CLH
Method in brief: (§2)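 Liver microsomes at 0.2 mg/mL protein in 50 mM potassium phosphate buffer pH 7.4 with compound at 1 µM. Reaction started with an NADPH-generating system (5 mM MgCl2, 5 mM glucose-6-phosphate, 0.5 mM β-NADP+, 1.5 U/mL G6PDH). Stopped with acetonitrile at 15 and 30 min; analysed by LC/MS/MS. Metabolic velocity taken from the slope of concentration versus time.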

[14] = Intrinsic clearance in mouse liver microsomes at 1 uM after 15 to 30 mins in presence of NADPH by LC/MS/MS analysis; assay type: ADME, microsome; details: read-out: CLH; method in brief: as §2
[15] = Total clearance in ICR mouse at 0.1 mg/kg, iv administered as cassette dose by LC/MS/MS analysis; assay type: ADME, organism-based; details: in vivo
Method in brief: (§3)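 Non-fasted male ICR mice, 8 weeks old, n = 3, dosed by cassette: 0.1 mg/kg iv, or 1 mg/kg po as a suspension in 0.5% methylcellulose. Plasma deproteinized with acetonitrile and measured by LC/MS/MS. AUC taken over 0–8 h.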

[16] = Volume of distribution at steady state in ICR mouse at 0.1 mg/kg, iv administered as cassette dose by LC/MS/MS analysis; assay type: ADME, organism-based; details: in vivo, read-out: Vdss; method in brief: as §3
[17] = Cmax in ICR mouse at 1 mg/kg, po administered as cassette dose by LC/MS/MS analysis; assay type: ADME, organism-based; parameters: dose 1 mg/kg, route oral; details: in vivo; method in brief: as §3
[18] = Tmax in ICR mouse at 1 mg/kg, po administered as cassette dose by LC/MS/MS analysis; assay type: ADME, organism-based; details: in vivo; method in brief: as §3
[19] = AUC (0 to 8 hrs) in ICR mouse at 1 mg/kg, po administered as cassette dose by LC/MS/MS analysis; assay type: ADME, organism-based; parameters: dose 1 mg/kg, time < 8 hr, route oral; details: in vivo; method in brief: as §3
[20] = Oral bioavailability in ICR mouse at 1 mg/kg administered as cassette dose by LC/MS/MS analysis; assay type: ADME, organism-based; details: in vivo; method in brief: as §3
[21] = system: Mus musculus; assay: Antidiabetic activity in HFD-fed C57BL/6J mouse assessed as decrease in blood glucose level at 100 mg/kg, po pretreated for 1 hr followed by glucose challenge after 1 hr of compound dosing measured up to 120 mins post glucose challenge by OGTT; assay type: functional, organism-based
Method in brief: (§4)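 Male C57BL/6J mice on high-fat diet for ten days. Fasted from morning and grouped by weight and blood glucose at 4 h. Vehicle (0.5% methylcellulose) or compound given orally at 5.5 h; oral glucose 5 g/kg given 1 h later.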

[22] = system: Mus musculus; assay: Toxicity in HFD-fed C57BL/6J mouse assessed as induction of hypoglycemia at 100 mg/kg, po after 1 hr; assay type: organism-based; details: in vivo
[23] = system: Mus musculus; assay: Antidiabetic activity in HFD-fed C57BL/6J mouse assessed as decrease in blood glucose AUC at 100 mg/kg, po pretreated for 1 hr followed by glucose challenge after 1 hr of compound dosing measured up to 120 mins post glucose challenge by OGTT; assay type: functional, organism-based; method in brief: as §4
[24] = system: Mus musculus; assay: Antidiabetic activity in HFD-fed C57BL/6J mouse assessed as decrease in blood glucose level administered po pretreated for 1 hr followed by glucose challenge after 1 hr of compound dosing measured up to 120 mins post glucose challenge by OGTT; assay type: functional, organism-based; method in brief: as §1
[25] = system: Mus musculus; assay: Antidiabetic activity in HFD-fed SSTR5 knockout C57BL/6J mouse assessed as decrease in blood glucose level administered po pretreated for 1 hr followed by glucose challenge after 1 hr of compound dosing measured up to 120 mins post glucose challenge by OGTT; assay type: functional, organism-based
[26] = system: Mus musculus; assay: Antidiabetic activity in HFD-fed C57BL/6J mouse assessed as increase in insulin secretion at 100 mg/kg, po pretreated for 1 hr followed by glucose challenge after 1 hr of compound dosing measured up to 120 mins post glucose challenge by OGTT

Chain of hERG (KCNH2) (Q12809 whole entry): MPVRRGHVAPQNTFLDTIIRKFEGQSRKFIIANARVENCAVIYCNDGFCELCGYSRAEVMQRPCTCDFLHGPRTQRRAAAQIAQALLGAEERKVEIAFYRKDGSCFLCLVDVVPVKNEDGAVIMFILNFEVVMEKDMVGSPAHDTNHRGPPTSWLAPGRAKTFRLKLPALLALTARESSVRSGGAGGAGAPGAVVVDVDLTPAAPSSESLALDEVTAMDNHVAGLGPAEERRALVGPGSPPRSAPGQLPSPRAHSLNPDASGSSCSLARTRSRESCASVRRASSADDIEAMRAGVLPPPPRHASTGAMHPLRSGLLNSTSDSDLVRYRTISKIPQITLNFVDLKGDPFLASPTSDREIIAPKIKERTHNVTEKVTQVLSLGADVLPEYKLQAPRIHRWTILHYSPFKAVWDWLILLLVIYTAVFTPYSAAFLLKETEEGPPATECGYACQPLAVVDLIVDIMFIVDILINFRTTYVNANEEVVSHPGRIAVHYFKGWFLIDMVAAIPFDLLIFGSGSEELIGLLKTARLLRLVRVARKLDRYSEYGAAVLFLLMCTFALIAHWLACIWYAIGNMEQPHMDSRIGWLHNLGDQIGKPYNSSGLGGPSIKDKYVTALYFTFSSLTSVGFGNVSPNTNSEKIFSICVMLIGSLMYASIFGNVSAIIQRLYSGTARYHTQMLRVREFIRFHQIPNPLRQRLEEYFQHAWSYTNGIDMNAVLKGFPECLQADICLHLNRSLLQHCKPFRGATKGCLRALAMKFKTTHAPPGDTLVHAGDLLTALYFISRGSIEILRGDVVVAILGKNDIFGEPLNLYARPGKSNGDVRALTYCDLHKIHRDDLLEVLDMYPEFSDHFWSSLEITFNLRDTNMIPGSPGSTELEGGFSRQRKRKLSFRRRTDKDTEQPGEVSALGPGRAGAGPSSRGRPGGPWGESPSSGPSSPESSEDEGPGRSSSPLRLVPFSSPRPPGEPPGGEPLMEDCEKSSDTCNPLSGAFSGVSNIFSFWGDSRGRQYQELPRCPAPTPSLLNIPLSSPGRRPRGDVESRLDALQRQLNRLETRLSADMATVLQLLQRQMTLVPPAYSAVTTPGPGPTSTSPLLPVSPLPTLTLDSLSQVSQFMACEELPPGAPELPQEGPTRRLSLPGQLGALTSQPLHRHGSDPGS
Chain of Somatostatin receptor type 5 (Homo sapiens, UniProt P35346) (P35346 whole entry): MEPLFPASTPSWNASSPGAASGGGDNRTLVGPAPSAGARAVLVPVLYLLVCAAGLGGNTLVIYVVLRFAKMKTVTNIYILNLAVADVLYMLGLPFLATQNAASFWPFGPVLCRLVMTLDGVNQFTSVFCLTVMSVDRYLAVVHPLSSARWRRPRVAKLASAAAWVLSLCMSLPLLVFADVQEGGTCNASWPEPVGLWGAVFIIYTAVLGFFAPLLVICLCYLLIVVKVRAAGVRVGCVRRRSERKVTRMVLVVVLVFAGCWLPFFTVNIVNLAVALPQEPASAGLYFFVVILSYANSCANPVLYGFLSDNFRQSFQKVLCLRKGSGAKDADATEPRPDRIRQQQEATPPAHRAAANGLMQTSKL
Chain of Somatostatin receptor type 2 (Homo sapiens) (P30874 whole entry): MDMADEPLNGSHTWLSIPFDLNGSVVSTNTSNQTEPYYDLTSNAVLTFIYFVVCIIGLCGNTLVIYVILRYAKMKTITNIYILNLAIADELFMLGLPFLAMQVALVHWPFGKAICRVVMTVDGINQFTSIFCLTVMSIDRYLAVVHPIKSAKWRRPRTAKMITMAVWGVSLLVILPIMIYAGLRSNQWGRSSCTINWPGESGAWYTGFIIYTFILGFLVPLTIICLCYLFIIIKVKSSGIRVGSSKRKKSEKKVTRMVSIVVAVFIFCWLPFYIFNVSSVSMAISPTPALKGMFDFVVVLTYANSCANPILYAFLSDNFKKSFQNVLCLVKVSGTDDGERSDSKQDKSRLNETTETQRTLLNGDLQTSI
Chain of Somatostatin receptor type 1 (Homo sapiens) (P30872 whole entry): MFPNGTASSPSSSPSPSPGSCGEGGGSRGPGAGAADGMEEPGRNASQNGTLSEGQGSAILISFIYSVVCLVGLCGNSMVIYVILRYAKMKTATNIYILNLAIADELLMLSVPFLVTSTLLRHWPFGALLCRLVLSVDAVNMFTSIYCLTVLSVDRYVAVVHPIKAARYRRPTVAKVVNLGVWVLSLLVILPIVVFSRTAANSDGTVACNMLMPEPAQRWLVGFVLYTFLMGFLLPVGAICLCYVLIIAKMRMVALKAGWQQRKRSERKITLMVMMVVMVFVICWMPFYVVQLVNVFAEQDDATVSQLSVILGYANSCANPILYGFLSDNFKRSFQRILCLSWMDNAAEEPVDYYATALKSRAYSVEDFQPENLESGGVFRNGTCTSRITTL
Chain of Somatostatin receptor type 4 (Homo sapiens) (P31391 whole entry): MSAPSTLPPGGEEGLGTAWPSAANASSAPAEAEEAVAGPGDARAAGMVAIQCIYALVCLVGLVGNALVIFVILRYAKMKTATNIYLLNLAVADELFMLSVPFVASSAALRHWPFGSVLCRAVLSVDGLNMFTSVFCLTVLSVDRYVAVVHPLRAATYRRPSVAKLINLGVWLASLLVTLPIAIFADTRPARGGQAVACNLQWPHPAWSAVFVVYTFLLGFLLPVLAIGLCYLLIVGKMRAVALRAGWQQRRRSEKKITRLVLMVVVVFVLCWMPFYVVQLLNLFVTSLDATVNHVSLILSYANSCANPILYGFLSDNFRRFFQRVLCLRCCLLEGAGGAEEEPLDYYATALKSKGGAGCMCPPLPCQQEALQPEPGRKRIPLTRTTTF
Chain of Somatostatin receptor type 3 (Homo sapiens) (P32745 whole entry): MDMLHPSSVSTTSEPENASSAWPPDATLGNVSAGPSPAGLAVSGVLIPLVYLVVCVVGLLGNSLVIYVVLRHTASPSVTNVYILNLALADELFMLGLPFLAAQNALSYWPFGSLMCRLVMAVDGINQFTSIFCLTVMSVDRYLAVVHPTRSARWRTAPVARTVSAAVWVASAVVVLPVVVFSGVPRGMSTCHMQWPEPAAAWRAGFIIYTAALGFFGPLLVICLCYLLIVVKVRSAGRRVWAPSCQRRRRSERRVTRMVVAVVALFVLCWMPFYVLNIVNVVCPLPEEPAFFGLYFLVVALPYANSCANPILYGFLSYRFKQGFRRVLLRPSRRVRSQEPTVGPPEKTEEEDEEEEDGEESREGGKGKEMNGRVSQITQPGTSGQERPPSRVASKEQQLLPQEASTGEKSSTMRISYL

Row | Structure (SMILES) | pIC50 [4] | pIC50 [5] | inhibition at 5 min, 30 µM [6] [%] | logD [7] | further results
1 | Cn1c(=O)cc(N2CCC[C@@H](N)C2)n(Cc2ccccc2C#N)c1=O |  |  |  |  | Activity [1]: Active; Activity [2]: Active; Activity [3]: Active
2 | CCOc1cc(C(C)N2CC3(CC(c4ccc(C(=O)O)cc4)=NO3)C2)cc(OCC)c1-c1ccc(F)cc1 (stereo not drawn) | 7.02 | 5.70 | 14 | 3.6 | 
3 | CCOc1cc(CN2CC3(CC(c4ccccc4C(=O)O)=NO3)C2)cc(OCC)c1-c1ccc(F)cc1 | < 5.00 | < 5.00 | 4.5 | 3.1 | 
4 | CCOc1cc(CN2CC3(CC(c4ccc(C(N)=O)cc4)=NO3)C2)cc(OCC)c1-c1ccc(F)cc1 | 6.82 | 6.82 |  |  | 
5 | CCOc1cc(CN2CC3(CC(c4ccc(C(=O)O)cc4C)=NO3)C2)cc(OCC)c1-c1ccc(F)cc1 | 6.85 | 7.68 | 18 | 3.5 | 
6 | CCOc1cc(CN2CC3(CC(c4ccccc4)=NO3)C2)cc(OCC)c1-c1ccc(F)cc1 | 5.55 | 6.01 |  |  | 
7 | CCOc1cc(CN2CC3(CC(c4ccc(C(=O)O)cc4)=NO3)C2)cc(OCC)c1-c1ccc(F)cc1 | 8.05 | 7.48 | 65 | 3.3 | solubility at 18 h [8]: 1.3 µg/mL (≈ 2.58 µM)
8 | CCOc1cc(CN2CC3(CC(N4CCC(C(=O)O)C4)=NO3)C2)cc(OCC)c1-c1ccc(F)cc1 (stereo not drawn) | 6.72 | 7.32 | 17 | 2.9 | 
9 | CCOc1cc(CN2CC3(CC(N4CC(C(=O)O)C4)=NO3)C2)cc(OCC)c1-c1ccc(F)cc1 | 6.70 | 6.92 | 8.1 | 2.9 | 
10 | CCOc1cc(CN2CC3(CC([C@H]4CC[C@H](C(=O)O)CC4)=NO3)C2)cc(OCC)c1-c1ccc(F)cc1 | 7.52 | 7.42 | 15 | 3.2 | 
11 | CCOc1cc(C(=O)N2CC3(CC(c4ccc(C(=O)O)cc4)=NO3)C2)cc(OCC)c1-c1ccc(F)cc1 | < 5.00 | < 5.00 | 7.9 | 2.8 | 
12 | CCOc1cc(CN2CC3(CC(c4ccc(CC(=O)O)cc4)=NO3)C2)cc(OCC)c1-c1ccc(F)cc1 | 6.66 | 7.13 |  |  | 
13 | CCOc1cc(CN2CC3(CC(c4ccc(CO)cc4)=NO3)C2)cc(OCC)c1-c1ccc(F)cc1 | 6.00 | 6.37 |  |  | 
14 | CCOc1cc(CN2CC3(CC(c4cccc(C(=O)O)c4)=NO3)C2)cc(OCC)c1-c1ccc(F)cc1 | 6.26 | 6.59 |  |  | 
15 | CCOc1cc(CN2CC3(CC(CCC(=O)O)=NO3)C2)cc(OCC)c1-c1ccc(F)cc1 | 5.49 | 6.66 |  |  | 
16 | CCOc1cc(CN2CC3(CC(N4CCC(C(=O)O)CC4)=NO3)C2)cc(OCC)c1-c1ccc(F)cc1 |  |  | 5.6 |  | inhibition [9]: 11%; inhibition [10]: 8%; inhibition [11]: 14%; inhibition [12]: 10%; microsomal CLint at 1 µM [13]: < 10 µL/min/mg; microsomal CLint at 1 µM [14]: 19 µL/min/mg; solubility at 18 h [8]: 260 µg/mL (≈ 508 µM); clearance [15]: 29.3 mL/min/kg; Vd [16]: 3.05 L/kg; Cmax [17]: 74.8 ng/mL; Tmax [18]: 2 h; AUC(0-t) at 8 h [19]: 332 ng·h/mL; bioavailability [20]: 58%; Activity [21]: Active; Activity [22]: Non-Toxic; Activity [23]: Active; Activity [24]: Dose-dependent effect; Activity [25]: inactive; Activity [26]: Active
17 | CCOc1cc(CN2CC3(CC(c4ccc(C(=O)O)cn4)=NO3)C2)cc(OCC)c1-c1ccc(F)cc1 | 7.21 | 7.70 |  |  | 
18 | CCOc1cc(CN2CC3(CC([C@H]4CC[C@@H](C(=O)O)CC4)=NO3)C2)cc(OCC)c1-c1ccc(F)cc1 | 6.89 | 6.68 | 33 | 3.3 | 
19 | CCOc1cc(CN2CC3(CC(c4ccc(C(=O)O)cc4Cl)=NO3)C2)cc(OCC)c1-c1ccc(F)cc1 | 7.34 | 7.51 | 40 | 3.5 | 
